# Results reported in article PMC2199097 (The Journal of Experimental Medicine, 1997).
# System: CXCR4
# Experiment: Ca2+ mobilization assay in SupT1 cells
# Assay type: cell-based, human
# Conditions: SupT1 cells expressing CXCR4, Fura-2, 500 ng/ml SDF-1α, without ALX40-4C
# Method in brief: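 SupT1 cells were loaded with 2.5 μM Fura-2/AM for 1 h at 37°C in the dark, allowed to efflux 15 min in PBS, then resuspended at 2 × 10⁶ cells/ml in Dulbecco's PBS with calcium and magnesium. Test compound (10–50 μM) was added, and SDF-1α (500 ng/ml) followed ∼90 s later. The Ca²⁺ signal was read on a luminescence spectrometer.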
substance,measurement,value
SDF-1α: the chemokine stromal-derived factor (SDF)-1α (Peprotech),Ca2+ mobilization response to SDF-1α,normally respond to SDF-1α
